According to ChEMBL document CHEMBL4033636, “Identification of selective inhibitors of sphingosine kinases 1 and 2 through a structure-activity relationship study of 4-epi-jaspine B” (Bioorg Med Chem, 2017):

How the values were obtained:
Sphingosine kinase 1 [1] = target: T1, Sphingosine kinase 1 (Homo sapiens, UniProt Q9NYA1); assay: Inhibition of recombinant N-terminal GST-tagged human SphK1 (1 to 384 residues) expressed in baculovirus expression system using sphingosine as substrate after 1 hr in presence of ATP by off-chip mobility shift assay
T1 sequence (Q9NYA1 whole entry, the tested form may be a part): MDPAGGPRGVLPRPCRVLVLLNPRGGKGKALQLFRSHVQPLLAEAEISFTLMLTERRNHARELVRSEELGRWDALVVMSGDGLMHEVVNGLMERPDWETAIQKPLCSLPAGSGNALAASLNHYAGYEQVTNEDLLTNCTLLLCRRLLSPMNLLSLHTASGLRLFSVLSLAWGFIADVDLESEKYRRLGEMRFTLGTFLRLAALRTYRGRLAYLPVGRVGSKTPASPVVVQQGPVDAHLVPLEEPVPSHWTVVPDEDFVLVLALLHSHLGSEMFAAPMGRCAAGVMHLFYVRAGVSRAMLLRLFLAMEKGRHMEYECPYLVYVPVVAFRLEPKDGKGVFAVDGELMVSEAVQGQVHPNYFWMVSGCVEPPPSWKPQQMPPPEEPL
Outline: (§1)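 GST-fusion kinases purified on glutathione sepharose. Compounds in DMSO diluted fourfold into 20 mM HEPES pH 7.5, 0.01% Triton X-100, 2 mM DTT. Reaction: 1 µM sphingosine, 5 mM MgCl2, ATP 25 µM (SphK1) or 600 µM (SphK2), room temperature 1 h, n = 2. Read-out: P/(P+S) from electrophoretic peak heights. […] IC50 fitted.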

Sphingosine kinase 2 [2] = target: T2, Sphingosine kinase 2 (Homo sapiens, UniProt Q9NRA0); assay: Inhibition of recombinant N-terminal GST-tagged human SphK2 (1 to 618 residues) expressed in baculovirus expression system using sphingosine as substrate after 1 hr in presence of ATP by off-chip mobility shift assay; outline: as §1
T2 sequence (Q9NRA0 whole entry): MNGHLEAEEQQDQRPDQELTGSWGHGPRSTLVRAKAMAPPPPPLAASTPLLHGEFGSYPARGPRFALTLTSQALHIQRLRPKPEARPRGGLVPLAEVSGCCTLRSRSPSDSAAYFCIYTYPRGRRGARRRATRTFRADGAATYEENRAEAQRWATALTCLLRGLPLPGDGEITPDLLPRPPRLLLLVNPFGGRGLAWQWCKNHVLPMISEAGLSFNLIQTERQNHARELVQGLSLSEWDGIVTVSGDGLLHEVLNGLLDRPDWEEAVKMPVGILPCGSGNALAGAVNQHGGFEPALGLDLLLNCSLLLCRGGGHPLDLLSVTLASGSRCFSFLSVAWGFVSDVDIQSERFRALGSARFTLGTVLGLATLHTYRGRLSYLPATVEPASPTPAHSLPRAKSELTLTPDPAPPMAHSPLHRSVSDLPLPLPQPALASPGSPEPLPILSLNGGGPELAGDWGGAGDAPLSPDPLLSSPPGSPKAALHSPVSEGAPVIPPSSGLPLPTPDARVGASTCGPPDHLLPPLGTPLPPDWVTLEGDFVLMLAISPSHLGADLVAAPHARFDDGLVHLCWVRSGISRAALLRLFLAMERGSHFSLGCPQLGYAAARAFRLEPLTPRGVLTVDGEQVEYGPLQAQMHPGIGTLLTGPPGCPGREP

Sphingosine kinase 1 [3] = target: T1, Sphingosine kinase 1; assay: Inhibition of recombinant human SphK1 using NBD-sphingosine as substrate after 2 hrs in presence of ATP by HPLC method
Sphingosine kinase 2 [4] = target: T2, Sphingosine kinase 2; assay: Inhibition of recombinant human SphK2 using NBD-sphingosine as substrate after 2 hrs in presence of ATP by HPLC method
Sphingosine kinase 2 [5] = target: T3, Sphingosine kinase 2 (Mus musculus, UniProt Q9JIA7); assay: Inhibition of recombinant mouse SphK2 expressed in baculovirus infected sf9 cells using D-erythro-sphingosine as substrate in presence of [gamma-33P]ATP by scintillation counting method
T3 sequence (Q9JIA7 whole entry): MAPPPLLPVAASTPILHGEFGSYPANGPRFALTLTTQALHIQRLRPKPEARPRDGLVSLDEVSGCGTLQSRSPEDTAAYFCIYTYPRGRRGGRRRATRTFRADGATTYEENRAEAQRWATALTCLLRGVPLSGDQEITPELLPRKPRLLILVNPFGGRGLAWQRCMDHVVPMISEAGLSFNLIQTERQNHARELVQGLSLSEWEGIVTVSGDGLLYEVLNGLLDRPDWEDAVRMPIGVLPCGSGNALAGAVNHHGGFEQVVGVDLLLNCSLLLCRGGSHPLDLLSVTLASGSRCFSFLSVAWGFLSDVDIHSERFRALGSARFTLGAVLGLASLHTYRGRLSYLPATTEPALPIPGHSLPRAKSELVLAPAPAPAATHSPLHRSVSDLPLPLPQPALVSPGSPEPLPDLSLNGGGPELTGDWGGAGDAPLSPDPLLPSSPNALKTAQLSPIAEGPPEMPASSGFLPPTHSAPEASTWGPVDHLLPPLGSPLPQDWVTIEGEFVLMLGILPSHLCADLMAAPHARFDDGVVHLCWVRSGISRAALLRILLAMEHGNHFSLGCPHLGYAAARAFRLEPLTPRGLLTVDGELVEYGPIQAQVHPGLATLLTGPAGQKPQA

Sphingosine kinase 1 [6] = target: T1, Sphingosine kinase 1; assay: Inhibition of recombinant human SphK1 expressed in baculovirus infected sf9 cells using D-erythro-sphingosine as substrate in presence of [gamma-33P]ATP by scintillation counting method
Sphingosine kinase 1 [7] = target: T1, Sphingosine kinase 1; assay: Inhibition of human SphK1 using sphingosine as substrate in presence of [gamma-32P]ATP
Sphingosine kinase 2 [8] = target: T2, Sphingosine kinase 2; assay: Inhibition of human SphK2 using sphingosine as substrate after 15 to 20 mins in presence of [gamma-32P]ATP by Cerenkov counting method
Sphingosine kinase 1 [9] = target: T1, Sphingosine kinase 1; assay: Inhibition of human SphK1 using sphingosine as substrate after 15 to 20 mins in presence of [gamma-32P]ATP by Cerenkov counting method

Row | SMILES | IC50 (Sphingosine kinase 1 [1]) [nM] | IC50 (Sphingosine kinase 2 [2]) [nM] | further results
1 | CCCCCCCCc1ccc(CC[C@@H]2OC[C@@H](N)[C@@H]2O)cc1 | 1400 | 560 | –
2 | CC(=O)N(C1=C(Cl)C(=O)c2ccccc2C1=O)C1CCCCC1 | – | – | IC50 (Sphingosine kinase 1 [3]): 2000 nM; IC50 (Sphingosine kinase 2 [4]): > 100 µM
3 | CCCCCCCCCCCCCC[C@@H]1OC[C@@H](NC(C)=O)[C@@H]1O | > 30000 | > 30000 | –
4 | CCCCCCCCCOCCCC[C@@H]1OC[C@@H](N)[C@@H]1O | > 30000 | > 30000 | –
5 | CCCCCCCCc1ccccc1CC[C@@H]1OC[C@@H](N)[C@@H]1O | > 30000 | > 30000 | –
6 | CCCCCCCc1cccc(CC[C@@H]2OC[C@@H](N)[C@@H]2O)c1 | > 30000 | 2200 | –
7 | CCCCCCCCCCc1ccc(CC[C@@H]2OC[C@@H](N)[C@@H]2O)cc1 | 420 | 670 | –
8 | CCCCCCCCc1cccc(CC[C@@H]2OC[C@@H](N)[C@@H]2O)c1 | 16000 | 2100 | –
9 | N[C@@H]1CO[C@@H](CCCCCCCCCCOCC2CCCCC2)[C@H]1O | 220 | 240 | –
10 | CCCCCCCCCCCCCC[C@@H]1OC[C@@H](NC(C)=N)[C@@H]1O | 3100 | 9400 | –
11 | CCCCCCCCCCCCc1ccc(CC[C@@H]2OC[C@@H](N)[C@@H]2O)cc1 | 880 | 21000 | –
12 | CCCCCCCCCc1cccc(CC[C@@H]2OC[C@@H](N)[C@@H]2O)c1 | 12000 | 1700 | –
13 | N[C@@H]1CO[C@@H](CCCCCCCCOCC2CCCCC2)[C@H]1O | 2800 | 1300 | –
14 | N[C@@H]1CO[C@@H](CCCCCCCCCCCOCC2CCCCC2)[C@H]1O | 380 | 780 | –
15 | CC(C)COCCCCCCCCCCC[C@@H]1OC[C@@H](N)[C@@H]1O | 710 | 840 | –
16 | CCCCCCCCCCCCCC[C@@H]1OC[C@@H](NC(=N)N)[C@@H]1O | 1100 | 1900 | –
17 | CCCCCCCCCCCCCC[C@@H]1OC[C@@H](N)[C@@H]1O | 820 to 1100 | 600 to 740 | –
18 | CCCCCCCCCCCCc1ccc(-c2noc(C3(C(=N)N)CC3)n2)cc1 | – | – | Ki (Sphingosine kinase 2 [5]): 14.1 µM; Ki (Sphingosine kinase 1 [6]): 40 nM
19 | N[C@@H]1CO[C@@H](CCCCCCCCCOCC2CCCCC2)[C@H]1O | 670 | 460 | –
20 | CCCCCCCCCCCCCCc1ccc(CC[C@@H]2OC[C@@H](N)[C@@H]2O)cc1 | > 30000 | > 30000 | –
21 | CCCCOc1ccc(CC/C=C2\SC(=O)N(CCN)C2=O)cc1 | – | – | IC50 (Sphingosine kinase 1 [7]): > 10 µM
22 | CCCCCCCCCCCCCC[C@@H]1OC[C@@H](N)[C@@H]1OC | 4000 | > 30000 | –
23 | O=C(NCc1ccncc1)C12CC3CC(C1)CC(c1ccc(Cl)cc1)(C3)C2 [ABC-294640] | – | – | IC50 (Sphingosine kinase 1 [3]): > 100000 nM; IC50 (Sphingosine kinase 2 [4]): 60 µM
24 | CCCCCCc1ccc(CC[C@@H]2OC[C@@H](N)[C@@H]2O)cc1 | > 30000 | 8300 | –
25 | CCCCCCCCc1ccc(CC[C@@](N)(CO)COC)cc1 | – | – | IC50 (Sphingosine kinase 2 [8]): 27 µM; IC50 (Sphingosine kinase 1 [9]): > 50 µM
26 | CCCCCCCOCCCCCC[C@@H]1OC[C@@H](N)[C@@H]1O | 9600 | 3900 | –
